# Experimental data of several laboratories.
# Target: Muscarinic acetylcholine receptor M4 (CHRM4, Homo sapiens, UniProt P08173)
# Sequence (P08173 1-479, as in one of the studies): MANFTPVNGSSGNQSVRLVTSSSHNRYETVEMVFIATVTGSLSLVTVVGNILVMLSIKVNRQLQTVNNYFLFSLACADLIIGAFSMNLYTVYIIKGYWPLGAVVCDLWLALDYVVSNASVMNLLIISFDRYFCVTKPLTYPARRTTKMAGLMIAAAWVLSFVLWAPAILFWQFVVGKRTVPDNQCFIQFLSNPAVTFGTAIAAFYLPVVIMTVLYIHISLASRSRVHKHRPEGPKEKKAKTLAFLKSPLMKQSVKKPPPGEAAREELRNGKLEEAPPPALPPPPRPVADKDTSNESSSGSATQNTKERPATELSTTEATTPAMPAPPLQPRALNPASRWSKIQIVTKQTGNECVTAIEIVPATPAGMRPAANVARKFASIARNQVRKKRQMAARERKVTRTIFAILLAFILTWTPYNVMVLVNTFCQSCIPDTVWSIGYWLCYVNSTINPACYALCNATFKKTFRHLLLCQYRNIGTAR
Compound,test,setting,inhibition [%]
COCc1c(-c2cc3cc(C)cc(OC)c3s2)c2c(N)ncnn2c1CN1CCNC(=O)C1,"ligand displacement, radioligand",10 µM,6
CN1CC[C@@]2(C)c3cc(OC(=O)Nc4ccccc4)ccc3N(C)[C@@H]12,"ligand displacement, radioligand",10 µM,0.3
c1ccc(C(NCCNC(c2ccccc2)c2ccccc2)c2ccccc2)cc1,cell-free assay,10 µM,32
Cc1ncc(C)n2nc(/C=C/c3nc(N4CCCC4)cc(N4CCOCC4)n3)nc12,ligand displacement,10 µM,47
Cn1cncc1[C@@](O)(COc1ccc(C#N)cc1-c1ccc(OC(F)(F)F)cc1)c1ccc(C#N)cc1,ligand displacement,10 µM,-9.7
C[C@H](C(=O)N[C@H]1COc2ccccc2[C@@H]1S(C)(=O)=O)c1ccc(F)cc1,cell-free assay,10 µM,6
O=C(Nc1cccnn1)N1CCN([C@@H]2CCOc3cc(C(F)(F)F)ccc32)CC1,cell-free assay,20 µM,15
N#CC1(c2ccccn2)CCN(Cc2cc(C(=O)O)c(=O)n3ccccc23)CC1,cell-free assay,10 µM,-2.36
